TAAR1 agonist: agonists of human TAAR1. AID 624467. CHO RD-HGA16 TAAR1, Fluo-8 calcium fluorescence; vehicle wells 0%, saturating PEA agonist 100%. 0.99% of 360,000 active. activation, % at 3 µM;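 active means activation above the mean activation of all test compounds in the run plus 3 SD, cut at about 38% in these data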
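test system = CHO RD-HGA16 cells carrying human TAAR1 plus Gα16 | schedule = 17-24 h seeding, 75 min 37 °C dye, 30 min RT | compound dosing = 3 µM single concentration | control set = DMSO and PEA EC100 | replicates = n 1 | signal = Fluo-8 fluorescence, 5 s baseline then 140 s kinetic read | measure = percent activation vs PEA EC100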
TAAR1 antag: antagonists of human TAAR1; Q96RJ0; inhibition, % at 3 µM; AID 624466; 1.5% of 360,000 active; CHO RD-HGA16 TAAR1, Fluo-8 calcium fluorescence, antagonist;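 active means inhibition above a per-plate cutoff, the mean inhibition of test compounds on that plate plus 3 SD, cut at about 49% in these data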;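 further: 0% = DMSO plus EC80 beta-PEA response and 100% = DMSO alone without agonist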
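System: RD-HGA16 CHO cells with stable hTAAR1 and Gα16 | Probe or stimulus: EC80 β-phenethylamine stimulus | Dosing: 3 µM, single point | Times: Dye loading 75 min at 37 °C, then 30 min room temperature | Measured by: Fluo-8 calcium-sensitive fluorescence | Read-out basis: % inhibition of agonist calcium response | Replicates: n of 1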
OX1R antag-1: blocks the human orexin 1 receptor | CHO/OX1R cells, Fluo-8 calcium fluorescence, orexin A | 0.43% of 330,000 active | inhibition, % at 5 µM | O43613;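 active means inhibition above its plate's threshold, mean inhibition of all tested compounds on the plate plus 3 SD, cut at about 37% in these data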;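 further: 0% = orexin A challenge wells and 100% = SB-334867-A antagonist wells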
Target sequence (O43613 whole entry, looked up): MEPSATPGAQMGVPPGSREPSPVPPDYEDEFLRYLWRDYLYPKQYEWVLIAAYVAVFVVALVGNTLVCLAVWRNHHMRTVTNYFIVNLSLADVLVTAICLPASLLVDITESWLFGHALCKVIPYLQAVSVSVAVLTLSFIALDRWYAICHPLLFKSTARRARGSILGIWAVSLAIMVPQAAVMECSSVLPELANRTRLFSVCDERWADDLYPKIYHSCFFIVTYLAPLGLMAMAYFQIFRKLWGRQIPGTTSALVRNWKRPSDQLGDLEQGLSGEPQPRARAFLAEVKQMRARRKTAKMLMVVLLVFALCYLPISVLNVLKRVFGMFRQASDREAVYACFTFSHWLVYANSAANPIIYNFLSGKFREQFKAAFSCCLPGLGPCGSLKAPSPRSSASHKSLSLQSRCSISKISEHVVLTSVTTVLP
OX1R antag-2: OX1R (human) antagonism. OX1R-expressing cells, FRET antagonist read-out. AID 485270. 1.8% of 330,000 active. O43613. inhibition, % at 6.6 µM; in the data active means inhibition mostly above about 38%, no sharp cut-off; inactive means mostly below about 40%;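 further: 0% = agonist challenge alone and 100% = reference antagonist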
GPR7 antagonist: antagonists of human GPR7 (neuropeptides B/W receptor 1) | P48145 | GPR7-expressing cells, fluorescence antagonist assay | inhibition, % at 4.4 µM | 1.1% of 290,000 active; in the data active means inhibition above about 16%, passing the limit was not always enough;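 further: cells stimulated with the agonist NPW; 0% = agonist with vehicle and 100% = vehicle without agonist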
Target sequence (P48145 whole entry, looked up): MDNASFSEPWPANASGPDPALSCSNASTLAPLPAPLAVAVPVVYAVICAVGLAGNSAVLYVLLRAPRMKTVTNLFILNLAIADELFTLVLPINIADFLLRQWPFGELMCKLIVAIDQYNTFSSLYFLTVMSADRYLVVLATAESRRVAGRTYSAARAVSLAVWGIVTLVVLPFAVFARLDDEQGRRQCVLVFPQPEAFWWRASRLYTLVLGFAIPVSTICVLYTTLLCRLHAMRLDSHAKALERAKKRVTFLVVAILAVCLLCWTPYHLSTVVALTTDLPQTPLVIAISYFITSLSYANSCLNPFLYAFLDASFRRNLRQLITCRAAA
CHO parental Ca: counter-screen for OX1R antagonists: effect in parental CHO cells; parental CHO-K1, ATP-induced calcium, Fluo-8 fluorescence; inhibition, % at 5.6 µM; 0.63% of 330,000 active; AID 463079;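 active means inhibition above that plate's mean sample inhibition plus 3 SD, cut at about 26% in these data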;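 further: 0% = ATP-challenged DMSO wells and 100% = DMSO wells without ATP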
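Test system: parental CHO cells; detection: calcium-sensitive Fluo-8 fluorescence; evaluation: percent inhibition of calcium signal; also added: ATP as calcium-mobilizing challenge; repeats: one well per compound; control set: ATP-challenged DMSO wells low, unchallenged DMSO wells high; compound: single nominal dose of 5.6 µM per compound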
OX1R Ca confirm: confirmation of human orexin 1 receptor antagonists | AID 492963 | shares compounds with OX1R antag-1 | inhibition, % at 5 µM | 38% of 1,100 active | CHO/OX1R cells, orexin A calcium Fluo-8 fluorescence; in the data active means inhibition above about 29%;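 further: 0% = agonist challenge alone and 100% = reference antagonist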
CHO Ca counter: signal in parental CHO cells, OX1R antagonist counter-screen. shares compounds with OX1R antag-1. parental CHO-K1, ATP-induced calcium, Fluo-8 fluorescence. inhibition, % at 5.6 µM. 9.3% of 1,100 active. AID 492965;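 active means inhibition above a per-plate limit, the mean inhibition of that plate's test compounds plus 3 SD, cut at about 25% in these data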;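 further: 0% = ATP challenge with DMSO and 100% = DMSO without ATP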
OX1R HTRF confirm: confirmation of human orexin 1 receptor antagonists, HTRF format; shares compounds with OX1R antag-2; OX1R-expressing cells, HTRF antagonist assay; inhibition, % at 6.6 µM; 49% of 1,800 active; AID 492964; in the data active means inhibition above about 55%;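 further: CHO cells expressing OX1R stimulated with orexin A at about EC80; 0% = agonist challenge alone and 100% = reference antagonist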
CHO-K1 HTRF: counter-screen: parental CHO-K1 HTRF response | shares compounds with OX1R antag-2 | parental CHO-K1 cells, HTRF counterscreen | inhibition, % at 6.6 µM | 48% of 1,800 active; in the data active means inhibition above about 17%;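 further: 0% = agonist challenge with vehicle and 100% = vehicle alone without agonist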
* = called active by the depositor. This is a sample that favours compounds with a hit; in the whole collection about 4.5% have one here.

What do the screens show for `O=C(CCCN1C(=O)/C(=C/c2cccs2)SC1=S)Nc1cccc(O)c1`?
TAAR1 agonist: 5; TAAR1 antag: 45; OX1R antag-1: 45*; OX1R antag-2: 67*; GPR7 antagonist: 5; CHO parental Ca: 2; OX1R Ca confirm: 33*; CHO Ca counter: 7; OX1R HTRF confirm: 59*; CHO-K1 HTRF: 7

What do the screens show for `COc1ccc(/C=N/NC(=S)NCCc2ccccc2)cc1`?
TAAR1 agonist: 3; TAAR1 antag: -6; OX1R antag-1: -37; OX1R antag-2: 1; GPR7 antagonist: -13; CHO parental Ca: -21

Results for CCOc1ccc(CCNC(=O)c2cc3sccc3n2CC)cc1OCC ?
TAAR1 agonist: 0; TAAR1 antag: 1; OX1R antag-1: -15; OX1R antag-2: 64; GPR7 antagonist: -2; CHO parental Ca: -21

How did COc1ccc(C(=O)COc2ccccc2C(=O)Nc2ccccc2)cc1 do in these assays?
TAAR1 agonist: 2; TAAR1 antag: 19; OX1R antag-1: 42*; OX1R antag-2: 71*; GPR7 antagonist: 1; CHO parental Ca: -2; OX1R Ca confirm: 37*; CHO Ca counter: -11; OX1R HTRF confirm: 60*; CHO-K1 HTRF: 9

Results for CN(Cc1c(C(=O)N/N=C/c2ccc(O)cc2)nnn1-c1nonc1N)c1ccccc1 ?
TAAR1 agonist: 11; TAAR1 antag: 42; OX1R antag-1: 80*; OX1R antag-2: 95*; GPR7 antagonist: 3; CHO parental Ca: 12; OX1R Ca confirm: 37*; CHO Ca counter: 8; OX1R HTRF confirm: 79*; CHO-K1 HTRF: 5

How did Cc1cc2c(c(=O)o1)[C@@]1(C(=O)N(C)c3ccccc31)C1=C(CC(C)(C)CC1=O)O2 do in these assays?
TAAR1 agonist: 14; TAAR1 antag: -19

How did COc1cc(OC)c(NC(=O)c2ccccc2F)cc1Cl do in these assays?
TAAR1 agonist: 3; TAAR1 antag: 3; OX1R antag-1: 30; OX1R antag-2: 89*; GPR7 antagonist: -1; CHO parental Ca: -7; OX1R Ca confirm: 35*; CHO Ca counter: -9; OX1R HTRF confirm: 82*; CHO-K1 HTRF: 9

What do the screens show for `O=C(/C=C\c1ccccc1[N+](=O)[O-])Nc1ccccc1`?
TAAR1 agonist: 1; TAAR1 antag: 26; OX1R antag-1: -20; OX1R antag-2: 10; GPR7 antagonist: -13; CHO parental Ca: -6

What do the screens show for `COC[C@H]1CCCN1c1ccc2c(c1)O[C@@H](COCc1ccccc1)CN([C@@H](C)c1ccccc1)S2(=O)=O`?
TAAR1 agonist: 4; TAAR1 antag: -20

Results for Cc1ccc(N=C2NC(=O)/C(=C/c3cccn3C)S2)cc1C ?
TAAR1 agonist: 0; TAAR1 antag: 0; OX1R antag-1: 57*; OX1R antag-2: 79*; GPR7 antagonist: -5; CHO parental Ca: -33; OX1R Ca confirm: 62*; CHO Ca counter: -16; OX1R HTRF confirm: 87*; CHO-K1 HTRF: 7

Results for Fc1cccc(Nc2nc3ccccc3n3cnnc23)c1 ?
TAAR1 agonist: -1; TAAR1 antag: -3; OX1R antag-1: 36; OX1R antag-2: 53*; GPR7 antagonist: -4; CHO parental Ca: 0; OX1R Ca confirm: 37*; CHO Ca counter: 0; OX1R HTRF confirm: 86*; CHO-K1 HTRF: 6

Results for CCCCNC(=O)[C@@H]1CC=C[C@@H]2CCN(Cc3ccc(Cl)c(Cl)c3)C(=O)[C@@H]21 ?
TAAR1 agonist: 4; TAAR1 antag: 7; OX1R antag-1: 47*; OX1R antag-2: 91*; CHO parental Ca: -11; OX1R Ca confirm: 28; CHO Ca counter: -4; OX1R HTRF confirm: 75*; CHO-K1 HTRF: -2

How did COC(OC)c1ccnc(-c2ccc(OC(=O)c3cccs3)cc2)n1 do in these assays?
TAAR1 agonist: 6; TAAR1 antag: -7; OX1R antag-1: -29; OX1R antag-2: 17; GPR7 antagonist: -9; CHO parental Ca: 0

What do the screens show for `NC(=O)c1ccc(N2CCN(c3ccccc3F)CC2)c([N+](=O)[O-])c1`?
TAAR1 agonist: 4; TAAR1 antag: 2; OX1R antag-1: 24; OX1R antag-2: 28; GPR7 antagonist: 2; CHO parental Ca: 20; OX1R Ca confirm: 7; CHO Ca counter: 22

What do the screens show for `Cc1c(NC(=O)c2cccc(-c3cc4ccccc4oc3=O)c2)cccc1-c1nc2ncccc2o1`?
TAAR1 agonist: 10; TAAR1 antag: 43; OX1R antag-1: 32; OX1R antag-2: 67; GPR7 antagonist: -7; CHO parental Ca: -19; OX1R Ca confirm: 24; CHO Ca counter: -16

Results for CCOC(=O)c1sc(N)nc1C(C)(C)C ?
TAAR1 agonist: 6; TAAR1 antag: -12; OX1R antag-1: 41; OX1R antag-2: 20; GPR7 antagonist: 1; CHO parental Ca: -10; OX1R Ca confirm: -2; CHO Ca counter: 1

What do the screens show for `COc1cc(OC)c(-c2nc3ccccc3s2)cc1OC`?
TAAR1 agonist: -3; TAAR1 antag: -11; OX1R antag-1: 54*; OX1R antag-2: 94*; GPR7 antagonist: -14; CHO parental Ca: -10; OX1R Ca confirm: 36*; CHO Ca counter: -6; OX1R HTRF confirm: 93*; CHO-K1 HTRF: 10

How did Cc1ccc(S(=O)(=O)N(CC(=O)N2CCCCCC2)c2ccccc2F)cc1 do in these assays?
TAAR1 agonist: 2; TAAR1 antag: 3; OX1R antag-1: -11; OX1R antag-2: 6; GPR7 antagonist: -9; CHO parental Ca: -32

How did Cc1occc1-c1nnc(SCC(=O)NCCc2ccccc2)n1C(C)c1ccccc1 (stereo unspecified) do in these assays?
TAAR1 agonist: 6; TAAR1 antag: 8; OX1R antag-1: 64*; OX1R antag-2: 83*; GPR7 antagonist: -1; CHO parental Ca: -31; OX1R Ca confirm: 30*; CHO Ca counter: -8; OX1R HTRF confirm: 77*; CHO-K1 HTRF: -4

What do the screens show for `Oc1c(Br)cc(Br)cc1C=NCc1ccccc1`?
TAAR1 agonist: 9; TAAR1 antag: 19; OX1R antag-1: -20; OX1R antag-2: -13; GPR7 antagonist: 0; CHO parental Ca: 13

Screening data (PubChem)
